Measurements from ChEMBL document CHEMBL3046036, “Bioactivity of the fungal metabolite (8R,16R)-(-)-pyrenophorin on graminaceous plants” (J Agric Food Chem, 2005).

Assays:
Conditions in all cases: in vivo
Hordeum vulgare = test: Effect on chlorophyll content in Hordeum vulgare (barley) assessed as chlorophyll dissipation rate at 20 degC and 12 hr photoperiod at 320 uM relative to control; format: ADME, organism-based
Outline: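 Leaf sections were treated with 320 µM metabolite and incubated in the dark at 20 °C, with 16 tubes per treatment. Every 12 h, segments from one tube were split into four tubes and extracted in DMSO at 65 °C for 30 min. Extracts were read at A665, tissue was dried at 105 °C and weighed, and chlorophyll was expressed as A665 per g dry weight.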

Avena fatua = test: Effect on chlorophyll content in Avena fatua assessed as chlorophyll dissipation rate at 20 degC in the dark at 320 uM relative to control
Avena sativa = test: Effect on chlorophyll content in Avena sativa assessed as chlorophyll dissipation rate at 20 degC in the dark at 320 uM relative to control
Avena sterilis = test: Effect on chlorophyll content in Avena sterilis assessed as chlorophyll dissipation rate at 20 degC in the dark at 320 uM relative to control
Triticum aestivum = test: Effect on chlorophyll content in Triticum aestivum (wheat) assessed as chlorophyll dissipation rate at 20 degC in the dark at 320 uM relative to control

Measured: Activity

C[C@@H]1CC[C@H](O)/C=C/C(=O)O[C@H](C)CC[C@H](O)/C=C/C(=O)O1 [(5S,8R,13S,16R)-(-)-PYRENOPHOROL]
Non-toxic: Hordeum vulgare | Avena fatua | Avena sativa | Avena sterilis | Triticum aestivum
